In PMC10963893 (eBioMedicine, 2024):
In brackets after ≈: the same amount, converted by molar mass.

Assays:
[1] = system: K. pneumoniae Ecl8; assay: Broth micro-dilution MIC / dose-response growth inhibition; format: cell-based, Klebsiella pneumoniae; details: for MIC: Klebsiella pneumoniae, ECL8, read-out: K. pneumoniae Ecl8 MIC; for K. pneumoniae Ecl8 Interp.: S/R interpretation by EUCAST breakpoint, ECOFF or fold vs QC strain
[2] = system: K. pneumoniae NCTC 13438; assay: as above; format: cell-based, Klebsiella pneumoniae; details: for MIC: Klebsiella pneumoniae, NCTC13438, read-out: K. pneumoniae NCTC 13438 MIC; for K. pneumoniae NCTC 13438 Interp.: S/R interpretation by EUCAST breakpoint, ECOFF or fold vs QC strain
[3] = system: A. baumannii NCTC 13424; assay: as above; format: cell-based, Acinetobacter baumannii; details: for MIC: Acinetobacter baumannii, NCTC13424, read-out: A. baumannii NCTC 13424 MIC; for A. baumannii NCTC 13424 Interp.: S/R interpretation by EUCAST breakpoint, ECOFF or fold vs QC strain
[4] = system: primary screening strains (A. baumannii NCTC 13424, K. pneumoniae NCTC 13438, K. pneumoniae Ecl8); assay: HTS / susceptibility assay with the primary screening strains; format: cell-based; details: 50 mg L^−1, positive control
In short: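 Broth microdilution (EUCAST method adapted to 384-well); inoculum 5 × 10^5 CFU mL−1 (OD600 0.0005); static at 37 °C in 5% CO2 for 24 h (K. pneumoniae) or 20 h (A. baumannii); compound at one concentration in duplicate, or two concentrations (1.4–68.0 μM, 0.5% DMSO) singly for one library; OD600 read; % growth inhibition normalised between apramycin 50 mg L−1 and DMSO wells; actives called at 3σ.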

Molecule	MIC [1]	MIC [2]	MIC [3]	K. pneumoniae Ecl8 Interp. [1]	K. pneumoniae NCTC 13438 Interp. [2]	A. baumannii NCTC 13424 Interp. [3]	growth inhibition of primary screening strains [4]
NCC[C@H](O)C(=O)N[C@@H]1C[C@H](N)[C@@H](O[C@H]2O[C@H](CN)[C@@H](O)[C@H](O)[C@H]2O)[C@H](O)[C@H]1O[C@H]1O[C@H](CO)[C@@H](O)[C@H](N)[C@H]1O [Amikacin]	2 µg/mL (≈ 3.42 µM)	64 µg/mL (≈ 109 µM)	> 512 µg/mL	S	R	R	
CO/N=C(\C(=O)N[C@@H]1C(=O)N2C(C(=O)O)=C(COC(C)=O)CS[C@H]12)c1csc(N)n1 [Cefotaxime]	0.06 µg/mL (≈ 0.132 µM)	256 µg/mL (≈ 562 µM)	512 µg/mL (≈ 1120 µM)	S	R	R	
O=C(N[C@H](CO)[C@H](O)c1ccc([N+](=O)[O-])cc1)C(Cl)Cl [Chloramphenicol]	4 µg/mL (≈ 12.4 µM)	32 µg/mL (≈ 99 µM)	64 µg/mL (≈ 198 µM)	S	R		
O=C(O)c1cn(C2CC2)c2cc(N3CCNCC3)c(F)cc2c1=O [Ciprofloxacin]		> 512 µg/mL				R	
CNC(C)C1CCC(N)C(OC2C(N)CC(N)C(OC3OCC(C)(O)C(NC)C3O)C2O)O1 (centres unmarked) [Gentamicin]	1 µg/mL (≈ 2.09 µM)	4 µg/mL (≈ 8.38 µM)	> 512 µg/mL	S	R	R	
CN(C)c1ccc(O)c2c1C[C@H]1C[C@H]3[C@H](N(C)C)C(O)=C(C(N)=O)C(=O)[C@@]3(O)C(O)=C1C2=O [Minocycline]	2 µg/mL (≈ 4.37 µM)	4 µg/mL (≈ 8.74 µM)	4 µg/mL (≈ 8.74 µM)	S ^b	S ^b	S ^b	
COc1cc(Cc2cnc(N)nc2N)cc(OC)c1OC [Trimethoprim]	4 µg/mL (≈ 13.8 µM)	> 512 µg/mL	128 µg/mL (≈ 441 µM)	S	R	R	
Colistin				S ^b	S ^b	S ^b	
Polymyxin B				S ^c	S ^c	S ^c	

More lines, in order of falling MIC [1], values ahead:

MIC [1]	MIC [2]	MIC [3]	Molecule	K. pneumoniae Ecl8 Interp. [1]	K. pneumoniae NCTC 13438 Interp. [2]	A. baumannii NCTC 13424 Interp. [3]	growth inhibition of primary screening strains [4]
64 µg/mL (≈ 464 µM)	16 µg/mL (≈ 116 µM)	64 µg/mL (≈ 464 µM)	C[C@@H]1O[C@@H]1P(=O)(O)O [Fosfomycin]	R	S		
64 µg/mL (≈ 253 µM)	> 512 µg/mL	> 512 µg/mL	Cc1cc(NS(=O)(=O)c2ccc(N)cc2)no1 [Sulfamethoxazole]	R ^c	R ^c	R ^c	
4 µg/mL (≈ 7.41 µM)	4 µg/mL (≈ 7.41 µM)	8 µg/mL (≈ 14.8 µM)	CN[C@@H]1[C@@H](O[C@H]2O[C@H](CO)[C@@H](N)[C@H](O)[C@H]2O)OC2C[C@@H](N)[C@@H](O[C@H]3[C@H](O)[C@@H](O)[C@H](N)C[C@@H]3N)OC2[C@@H]1O (some centres unmarked) [Apramycin]	S ^c	S ^c	S ^c	completely inhibited the growth
1 µg/mL (≈ 2.25 µM)	4 µg/mL (≈ 9 µM)	256 µg/mL (≈ 576 µM)	CN(C)[C@@H]1C(O)=C(C(N)=O)C(=O)[C@@]2(O)C(O)=C3C(=O)c4c(O)cccc4[C@@](C)(O)[C@H]3C[C@@H]12 [Tetracycline]	S ^b	S ^b	R ^b	
1 µg/mL (≈ 2.14 µM)	32 µg/mL (≈ 68.4 µM)	> 512 µg/mL	NC[C@H]1O[C@H](O[C@H]2[C@H](O)[C@@H](O[C@H]3O[C@H](CO)[C@@H](O)[C@H](N)[C@H]3O)[C@H](N)C[C@@H]2N)[C@H](N)C[C@@H]1O [Tobramycin]	S	R	R	
0.5 µg/mL (≈ 0.915 µM)	512 µg/mL (≈ 937 µM)	64 µg/mL (≈ 117 µM)	CC(C)(O/N=C(\C(=O)N[C@@H]1C(=O)N2C(C(=O)[O-])=C(C[n+]3ccccc3)CS[C@H]12)c1csc(N)n1)C(=O)O [Ceftazidime]	S	R	R	
0.25 µg/mL (≈ 0.574 µM)	> 512 µg/mL	32 µg/mL (≈ 73.5 µM)	C[C@H]1[C@H](NC(=O)/C(=N\OC(C)(C)C(=O)O)c2csc(N)n2)C(=O)N1S(=O)(=O)O [Aztreonam]	S	R		
0.25 µg/mL (≈ 0.835 µM)	128 µg/mL (≈ 428 µM)	128 µg/mL (≈ 428 µM)	C[C@@H](O)[C@H]1C(=O)N2C(C(=O)O)=C(SCCN=CN)C[C@H]12 [Imipenem]	S	R	R	
0.12 µg/mL (≈ 0.25 µM)	128 µg/mL (≈ 266 µM)	32 µg/mL (≈ 66.6 µM)	CO/N=C(\C(=O)N[C@@H]1C(=O)N2C(C(=O)[O-])=C(C[N+]3(C)CCCC3)CS[C@H]12)c1csc(N)n1 [Cefepime]	S	R	R	
0.12 µg/mL (≈ 0.332 µM)	128 µg/mL (≈ 354 µM)	32 µg/mL (≈ 88.6 µM)	C[C@H]1COc2c(N3CCN(C)CC3)c(F)cc3c(=O)c(C(=O)O)cn1c23 [Levofloxacin]	S	R	R	
0.06 µg/mL (≈ 0.156 µM)		64 µg/mL (≈ 167 µM)	C[C@@H](O)[C@H]1C(=O)N2C(C(=O)O)=C(S[C@@H]3CN[C@H](C(=O)N(C)C)C3)[C@H](C)[C@H]12 [Meropenem]	S	R	R	
